High-throughput results from PubChem.
RanGTP-Impb inh = inhibitors of RanGTP-importin-beta interaction, primary screen, biochemical, FRET, CFP-Ran, YFP-importin-beta, homogeneous; cell-free CFP-Ran/YFP-importin-beta FRET ratio; 1.1% of 300,000 active; Ran GTPase (GTP-bound) - importin-beta complex; inhibition, % (test concentration not listed);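 active means more than half of the replicate wells show a fall in the fluorescence ratio signal beyond about 16%, limit read from the data, passing the limit was not always enough; inconclusive means exactly half of the replicate wells pass the set limit; inactive means fewer than half of replicates pass the limit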
Hck Nef HTS = inhibitors of Nef-activated human Hck kinase, primary screen, biochemical, Z-Lyte FRET, 384-well, Hck-YEEI. Tyrosine-protein kinase HCK (Homo sapiens), P08631. Recombinant Hck-YEEI plus Nef, Z-Lyte FRET kinase assay. inhibition, % at 20 µM. 0.68% of 220,000 active. AID 463187, 2010;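 active means Hck-Nef kinase inhibition above about 50%, limit read from the data; inactive means inhibition below that limit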
Runt-CBFb FRET = inhibitors of RUNX1 Runt–CBFb binding, primary screen, biochemical, FRET, Cerulean-Runt, Venus-CBFb, uHTS | Runt-related transcription factor 1 (Homo sapiens) + Core-binding factor subunit beta … | Cerulean-Runt/Venus-CBFb FRET ratio 530/480, 1 h | inhibition, % at 20 µM | 0.46% of 220,000 active;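 active means inhibition over about 50% at 20 µM in the single-dose screen, limit read from the data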
Target sequence (Q01196 whole entry, looked up): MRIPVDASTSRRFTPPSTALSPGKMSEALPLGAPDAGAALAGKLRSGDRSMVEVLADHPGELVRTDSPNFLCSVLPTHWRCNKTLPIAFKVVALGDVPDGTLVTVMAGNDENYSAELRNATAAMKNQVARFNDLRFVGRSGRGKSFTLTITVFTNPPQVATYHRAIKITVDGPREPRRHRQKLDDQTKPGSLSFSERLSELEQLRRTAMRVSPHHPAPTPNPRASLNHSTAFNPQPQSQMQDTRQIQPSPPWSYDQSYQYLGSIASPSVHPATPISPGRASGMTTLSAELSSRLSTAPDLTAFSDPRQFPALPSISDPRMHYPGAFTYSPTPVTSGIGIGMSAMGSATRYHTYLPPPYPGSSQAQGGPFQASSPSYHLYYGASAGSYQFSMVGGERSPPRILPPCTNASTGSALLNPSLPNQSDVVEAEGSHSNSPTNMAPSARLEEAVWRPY
Target sequence (Q13951 whole entry, looked up): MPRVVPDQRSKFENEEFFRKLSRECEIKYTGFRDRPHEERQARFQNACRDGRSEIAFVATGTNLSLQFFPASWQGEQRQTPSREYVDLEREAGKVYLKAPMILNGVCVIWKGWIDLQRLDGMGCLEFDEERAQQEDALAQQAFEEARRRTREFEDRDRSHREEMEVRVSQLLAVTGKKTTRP
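Doses: 20 µM compound in 1% DMSO | Material: Cerulean-labeled Runt domain protein | Amount: Each fluorescent fusion protein 100 nM | Schedule: Two 1 h room-temperature incubations shielded from light | Measured by: FRET fluorescence | Evaluation: Loss of energy transfer signal | Controls: Unlabeled CBFb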
Runt-SMMHC FRET = inhibitors of RUNX1 Runt–CBFb-SMMHC binding, primary screen, biochemical, FRET, Cerulean-Runt, Venus-CBFb-SMMHC, uHTS. inhibition, % at 20 µM. AID 1434, 2008. Cerulean-Runt/Venus-CBFb-SMMHC FRET ratio 530/480, 1 h. 0.74% of 220,000 active;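 active means mean inhibition across duplicate retests at 20 µM reaching about 50%, limit read from the data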;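 further: inhibitors lower the FRET ratio by blocking Runt binding to CBFb-SMMHC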
PfM18AAP inh = PfM18AAP inhibitors, malaria aminopeptidase, primary screen, biochemical, QFRET, recombinant enzyme; H-Glu-NHMec fluorogenic cleavage; inhibition, % at 7.35 µM; 1.2% of 290,000 active; AID 1822, 2009;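 active means inhibition above the campaign mean inhibition over all tested compounds plus 3 SD, cut at about 28% in these data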
RBBP9 inhibitor = human RBBP9 inhibitors, primary screen, biochemical, fluorescence polarization, FP-Rh probe, HTS; Serine hydrolase RBBP9 (Homo sapiens), O75884; recombinant RBBP9; inhibition, % at 7.94 µM; 0.2% of 220,000 active; AID 1515, 2009;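 active means inhibition above the campaign mean of all tested compounds plus 3 SD, cut at about 14% in these data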
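System: RBBP9 protein | Quantity: 2.5 µM RBBP9 dispensing solution, before mixing | Reagent: FP-Rh probe, 375 nM dispensing solution | Timing: Enzyme-compound preincubation 30 min, then probe labeling 45 min, 25 °C | Measured by: Fluorescence polarization | Read-out: % inhibition | Replication: One well per compound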
Hits are given with their value; - = inactive; ? = inconclusive; . = no result shown. In the library only some 2.9% were active in any assay of this set; here they are far more common.

SMILES	RanGTP-Impb inh	Hck Nef HTS	Runt-CBFb FRET	Runt-SMMHC FRET	PfM18AAP inh	RBBP9 inhibitor
O=C(NN=C1CCCCC1)c1ccccc1OCc1ccc(F)cc1	-	-	-	-	-	-
CCOC(=O)c1c(C)[nH]c(C)c1S(=O)(=O)NC(C)Cc1ccco1 (stereo unspecified)	-	.	.	.	-	.
NC(=O)c1ccccc1NC(=O)Nc1cccc2ccccc12	-	-	-	-	-	-
N#Cc1c(N)n(-c2ccc(N)cc2)c2nc3ccccc3nc12	-	-	-	-	-	-
Cc1snc2sc(C(=O)c3ccc(Br)cc3)c(N)c12	-	-	-	-	-	-
CCOC(=O)C(NC(=O)CC)(Nc1sc2c(c1C(=O)OC)CCN(C)C2)C(F)(F)F (stereo unspecified)	37.8	-	-	-	-	-
O=Cc1sc([O-])nc1-[n+]1ccc2ccccc2c1	27.8	-	-	-	-	-
Oc1ccc(N=Nc2ccccc2-c2nn[nH]n2)c(O)c1	-	.	.	.	34	.
CN1CCc2nc(NC(=O)c3cccc(OC(F)F)c3)sc2C1	19.2	-	-	68.6	-	-
CC1CCCCN1C(=S)NCc1ccco1 (stereo unspecified)	-	-	-	-	-	-
Cc1ccc(NC(=S)NCCc2ccccc2)nc1	?	-	-	-	29.1	-
COc1ccc(NS(=O)(=O)c2ccc3c(c2)N(C(C)=O)CCO3)c(OC)c1	-	.	.	.	-	.
COc1ccc(S(=O)(=O)Nc2ccccc2C(=O)N2CCOCC2)cc1Br	-	.	.	.	-	.
CCCCn1c(N)c(N2CCOCC2)c(=O)n(CC(=O)NC(C)c2ccccc2)c1=O (stereo unspecified)	27.2	-	-	-	-	-
CSc1nc(NCc2ccco2)c2sc3nc(C(C)C)c4c(c3c2n1)CC(C)(C)OC4	-	-	-	-	-	-
COc1ccc(/C=N/NC(=O)c2ccc(N(C)S(=O)(=O)c3ccccc3)cc2)cc1	-	-	-	-	-	-
COCCNc1cc(C)nc2c3c(C)cc(C)nc3nn12	50	57	-	73	-	-
COc1cc2c(cc1OC)C1(CCCC1)C(N)=C2C#N	.	56	-	-	-	-
COc1ccccc1CNS(=O)(=O)c1cccs1	-	.	.	.	-	.
CC(C)CC1c2[nH]c3ccccc3c2CCN1C(=O)c1cnccn1 (stereo unspecified)	-	-	-	-	-	-
COc1cc(/C=N/Nc2cccc3cccnc23)cc(OC)c1O	-	-	-	-	30	-
CCCc1cc(N2CCN(C(=O)c3ccco3)CC2)n2c(nc3ccccc32)c1C#N	31	-	-	65	-	-
OCC[C@@H]1C[C@H](O)[C@@H](O)[C@]2(Cc3ccccc3O2)O1	?	.	.	.	-	.
CCOC(=O)c1c(-c2ccc(OC)cc2)csc1/N=C/C1C(=O)CCCC1=O	-	-	-	-	34	-
CCOC(=O)C1=C(CSc2nc(C)ccc2C#N)OC(N)=C(C#N)C1c1cccc(OC)c1OC (stereo unspecified)	18	-	-	-	-	-
SMILES	RanGTP-Impb inh	Hck Nef HTS	Runt-CBFb FRET	Runt-SMMHC FRET	PfM18AAP inh	RBBP9 inhibitor
O=[N+]([O-])c1ccc(N/N=C/c2cccnc2)cc1	-	.	.	.	-	.
O=C(CN1C(=O)NC2(CCc3ccccc32)C1=O)c1c[nH]c2ccccc12 (stereo unspecified)	-	.	.	.	.	.
O=C(CCc1ccccc1)NCCc1ccc(F)cc1	-	.	.	.	-	.
C#CCNC(=O)C1=C[C@H](c2ccc(Br)cc2)C[C@H](OCCCCO)O1	-	-	-	-	-	-
Cn1c(=O)c(=O)n(C)c2cc([N+](=O)[O-])c(N3CCOCC3)cc21	-	.	.	.	-	.
CC1=C(C(=O)Nc2cc(C)ccn2)C(c2ccc(C)cc2)C2=C(CCCC2=O)N1 (stereo unspecified)	-	-	-	50.8	-	-
COc1ccc(-n2c(NC(=O)c3ccco3)c(C#N)c3nc4ccccc4nc32)cc1	128.3	-	-	-	-	-
CCN1C(=O)C2(C(C(=O)c3cc4ccccc4o3)=C(O)C(=O)N2CCCN2CCOCC2)c2ccccc21 (stereo unspecified)	-	-	-	-	-	-
COc1ccc(C(=O)NCCNc2nc3ccc(C)cc3cc2C#N)cc1	65.4	.	.	.	-	.
Cc1cc(N2C(=O)C(O)=C(C(=O)c3cc4ccccc4o3)C2c2ccc(Br)cc2)no1 (stereo unspecified)	47	.	.	.	-	.
Cc1ccc2sc3ccc(NC(=O)c4ccccc4Cl)cc3c(=O)c2c1	114	-	-	101	-	-
CN1CCc2c(sc3c2C(=O)NC(/C=C/c2ccco2)N3)C1 (stereo unspecified)	78	-	.	.	-	-
O=C(c1nc2ccc(Cl)cn2c1CN1CCC[C@H]1CO)N1CCCCCCC1	22	.	.	.	-	.
CCn1c2ccccc2c2nc3cc(OC)c(OC)cc3nc21	89	-	-	-	-	-
Cc1ccc(O)c(CNc2ccc(S(=O)(=O)Nc3nccs3)cc2)c1	-	-	-	-	-	-
Cc1onc(-c2ccccc2Cl)c1C(=O)N1CCC(Cc2ccccc2)CC1	-	.	.	.	-	.
CCc1cccc(C)c1NC(=S)N(CCN(C)C)Cc1cccs1	53.8	-	-	-	-	-
Cc1cc(NC(=O)c2ccccc2Cl)ccc1NC(=O)c1ccccc1Cl	-	.	.	.	-	.
O=C(O)CSc1nnc(-c2ccc(Cl)cc2Cl)n1-c1ccc(Cl)cc1	-	.	.	.	-	.
CCOc1ccccc1/C=C/c1nc2ccccc2[nH]c1=O	71	.	.	.	-	.
Cc1oc(-c2ccc(Cl)cc2)cc1-c1nn2c(-c3ccoc3C)nnc2s1	-	58.7	-	-	-	-
N#C/C(=C\c1cccs1)c1nc2ccccc2[nH]1	-	-	-	-	-	-
O=c1oc(/C=C/c2ccco2)nc2sc3c(c12)CCC3	-	-	.	-	-	-
CN1CC2(Cc3c1ccc1ccccc31)C(=O)OC(C)(C)OC2=O	-	-	-	112.6	-	-
